Compound activity deposited in PubChem BioAssay by several laboratories.
Compounds with a hit are over-represented: about 4.3% of the library has one in this group of screens.
B2AR ag – agonists of human beta-2 adrenergic receptor inducing internalization; Am2.2-beta2AR cells, FAP receptor internalization, flow cytometry; response, % (concentration not given with the values); hit rate 0.43% among 340,000; AID 504454;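 active means response above a set limit, near 3 SD of response in nonfluorescent compounds, cut at about 42% in these data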
MC4R barr agon – human MC4R agonism via beta-arrestin. P32245. U2OS MC4R beta-arrestin complementation, luminescence; percent of melanotan II response, DMSO zero. activation, % at 8.9 µM. hit rate 0.98% among 360,000. AID 540308;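 active means activation above a per-plate cutoff, the mean activation of sample wells on that plate plus 3 SD, cut at about 8% in these data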
Target sequence (P32245 whole entry, looked up): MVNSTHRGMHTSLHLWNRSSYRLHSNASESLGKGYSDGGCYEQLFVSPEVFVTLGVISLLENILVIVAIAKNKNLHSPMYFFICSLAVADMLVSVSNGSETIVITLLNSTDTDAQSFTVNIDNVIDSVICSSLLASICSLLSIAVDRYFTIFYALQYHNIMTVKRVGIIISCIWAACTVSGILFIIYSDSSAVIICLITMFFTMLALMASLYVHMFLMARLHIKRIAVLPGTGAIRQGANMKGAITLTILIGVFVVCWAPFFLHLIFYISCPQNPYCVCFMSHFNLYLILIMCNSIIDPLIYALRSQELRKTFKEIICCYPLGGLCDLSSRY
HTR2A ag – activates the mouse 5-HT2A serotonin receptor; activation, % at 7.6 µM; P35363; AID 624169; CHO-K1 mHTR2A beta-arrestin complementation, luminescence; percent of 30 µM serotonin response; hit rate 0.66% among 360,000;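 active means activation above a run cutoff, the mean activation of all tested compounds plus 3 SD, cut at about 14% in these data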;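 further: 0% = plate median of compound wells and 100% = 30 µM serotonin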
TAAR1 agonist – human TAAR1 agonism; activation, % at 3 µM; Q96RJ0; CHO RD-HGA16 TAAR1, Fluo-8 calcium fluorescence; vehicle wells 0%, saturating PEA agonist 100%; hit rate 0.99% among 360,000; AID 624467;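 active means activation above the mean activation of all test compounds in the run plus 3 SD, cut at about 38% in these data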
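Benchmarks: low control DMSO, high control PEA (EC100); System: CHO RD-HGA16 cells carrying human TAAR1 plus Gα16; Detection: Fluo-8 fluorescence, 5 s baseline then 140 s kinetic read; Schedule: 17-24 h plating, Fluo-8 75 min 37 °C, 30 min RT; Read-out basis: % activation from peak over basal fluorescence ratio, DMSO-to-PEA scaled.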
MC4R antag cAMP – blocks human MC4R cAMP signaling. P32245. MC4R-expressing cells, MTII-stimulated cAMP, LANCE TR-FRET. inhibition, % at 6.5 µM. hit rate 0.48% among 360,000;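 active means inhibition above its plate's cutoff, the mean of tested wells on that plate plus 3 SD, cut at about 29% in these data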;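 further: 0% = Melanotan II alone and 100% = Melanotan II plus saturating MCL0020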
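material = U2OS cells stably expressing human melanocortin 4 receptor (MC4R) | also added = Melanotan II challenge | dosing = single nominal compound dose of 6.5 µM | detection = TR-FRET with Eu-cAMP and labeled anti-cAMP, 671 nm | replication = singlicate | timing = compound 30 min, challenge 1 h, detection 1 h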
TAAR1 antagonist – human TAAR1 antagonism; Q96RJ0; CHO RD-HGA16 TAAR1, Fluo-8 calcium fluorescence, antagonist; inhibition, % at 3 µM; hit rate 1.5% among 360,000; AID 624466;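 active means inhibition above a per-plate cutoff, the mean inhibition of test compounds on that plate plus 3 SD, cut at about 49% in these data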;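 further: 0% = DMSO plus EC80 beta-PEA response and 100% = DMSO alone without agonist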
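Test system – hTAAR1-expressing CHO RD-HGA16 cells, Gα16-coupled · Reagent – β-PEA at EC80 concentration, post-compound challenge · Compound dosing – 3 µM, single point · Timing – 140 s kinetic read after compound, 140 s after agonist · Detection – Fluo-8 intracellular calcium dye fluorescence, real-time kinetic reads · Control set – DMSO and EC80 PEA controls · Repeats – n of 1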
TAAR1 ag conf – human TAAR1 agonism, confirmed; AID 651783; CHO RD-HGA16 TAAR1, Fluo-8 calcium fluorescence; scaled: DMSO 0%, maximal phenethylamine 100%; hit rate 82% among 2,400; activation, % at 3 µM; shares compounds with TAAR1 agonist;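 active means activation above a cutoff set at the run's mean compound activation plus 3 SD, cut at about 39% in these data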
Ga16 ag counter – counter-screen for TAAR1 agonists: nonselective agonists in parental cells | activation, % at 3 µM | CHO-Ga16 parental, Fluo-8 calcium fluorescence; normalized to maximal ATP response, DMSO zero | shares compounds with TAAR1 agonist | AID 651787 | hit rate 50% among 2,400;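 active means activation above the run cutoff, the mean activation over all tested wells plus 3 SD, cut at about 12% in these data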;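 further: 0% = DMSO wells and 100% = maximal ATP response on the peak over basal ratio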
TAAR1 desens – counter-screen for human TAAR1 agonists: agonists that desensitize TAAR1. shares compounds with TAAR1 agonist. CHO RD-HGA16 hTAAR1, Fluo-8 calcium, beta-PEA response inhibition. inhibition, % at 3 µM. hit rate 46% among 2,400. AID 651951;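 active means inhibition above the run cutoff, the mean inhibition of all test compounds plus 3 SD, cut at about 49% in these data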;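 further: beta-PEA stimulus applied at its EC80; loss of beta-PEA calcium signal after compound pretreatment read as receptor desensitization; 0% = DMSO with beta-PEA at EC80 and 100% = DMSO alone without agonist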
Ga16 nonsel ant – counter-screen for TAAR1 agonists: nonselective Ga16 antagonists. shares compounds with TAAR1 agonist. CHO-Ga16 ATP-induced calcium, Fluo-8 fluorescence. inhibition, % at 3 µM. hit rate 39% among 2,400;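 active means inhibition above the plate's mean compound inhibition plus 3 SD, computed per plate, cut at about 22% in these data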;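 further: 0% = EC80 ATP with DMSO and 100% = DMSO wells without ATP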
* hit, by the source's call; / = no result shown.

SMILES	B2AR ag	MC4R barr agon	HTR2A ag	TAAR1 agonist	MC4R antag cAMP	TAAR1 antagonist	TAAR1 ag conf	Ga16 ag counter	TAAR1 desens	Ga16 nonsel ant
Cc1cccc(N/C(N)=N/c2nc(C)cc(C)n2)c1	4	-1	-9	58*	3	56*	80*	43*	81*	53*
CC(NCC(=O)Nc1ccccc1C(=O)NC1CC1)c1ccc(S(C)(=O)=O)cc1 (configuration not stated)	-1	2	0	5	3	5	/	/	/	/
O=C1/C(=C\c2cc([N+](=O)[O-])ccc2O)SC(=S)N1Cc1ccc(Cl)cc1	-407	-3	-8	84*	4	87*	113*	121*	102*	97*
CCC(C)(C)NC(=O)CN(C(=O)CNS(=O)(=O)c1ccc(C)cc1)c1ccc2c(c1)OCCO2	23	0	-3	52*	10	-13	82*	26*	12	8
CC(C)(C)c1ccc(OCCNCc2ccccc2)cc1	2	2	7	71*	0	14	72*	34*	21	11
O=C(N[C@@H](Cc1cccnc1)C(=O)N1CCC[C@H]1C(=O)NCCc1ccccc1Cl)C1CC1	/	/	/	46*	/	26	70*	0	58*	6
O=C(CCCOc1ccccc1)NCCc1ccccc1	-2	-1	-4	/	-1	/	/	2	/	7
COc1ccc(NS(=O)(=O)c2cc(NC(=O)C(CC(C)C)NC(N)=O)ccc2N2CCOCC2)cc1 (configuration not stated)	-1	-2	-1	0	10	2	/	/	/	/
COC(=O)C1=C(C)N(Cc2cccc(C(F)(F)F)c2)C(=NCc2ccc(OC)cc2)NC1c1ccccc1 (configuration not stated)	/	/	/	51*	/	59*	38*	25*	32	45*
O=C(NCCc1cccc(F)c1)[C@@H]1CSC2c3ccccc3C(=O)N21 (some centres not stated)	2	0	2	54*	-1	14	77*	3	43	15
O=C(CC1NCCc2ccccc21)Nc1ccccc1 (configuration not stated)	4	-2	-2	10	-2	2	/	/	/	/
c1ccc(CCN2CN=C(Nc3nc4ccccc4s3)NC2)cc1	-7	-1	5	79*	-5	51*	40*	0	11	3
Cc1cc(C(=O)COC(=O)c2ccc(NC(=O)CC#N)cc2)c(C)n1CCc1ccc(F)cc1	3	2	-7	55*	5	46	82*	6	77*	30*
O=C(O)CCCCN1C(=O)C=CC1=O	/	/	/	1	/	-17	/	/	/	/
Cc1ccc(OCCCN2CCC(C(O)(c3ccccc3)c3ccccc3)CC2)cc1	/	/	-4	31	/	13	/	/	/	/
O=C(N[C@@H](Cc1cccnc1)C(=O)N1CCC[C@H]1C(=O)NCCc1ccccc1Cl)c1ccccc1	/	/	/	55*	/	77*	92*	7	90*	2
Cc1ccccc1C(=O)Oc1cc(N)n(S(=O)(=O)c2ccccc2)n1	-4	-1	-4	84*	12	41	8	1	-8	10
O=C(Nc1cccc(C(F)(F)F)c1)c1ccc(-c2ccc(F)c(F)c2)c2ccoc12	/	-1	-1	0	-4	-11	/	/	/	/
CN(C(=O)CCc1nc(-c2ccccc2F)no1)c1ccccc1	-13	3	2	45*	2	-19	6	7	4	2
